The list is not random: actives were taken first. Their share in the collection is about 5.4%.
CSC inhib = blocks cancer stem cells | inhibition, % at 7.5 µM | cancer stem cell-like cells viability, luminescence | 300,000 compounds, 1.1% hits | AID 2717; in the data active = inhibition above about 75%; inconclusive = no clear call, values can overlap the other calls; tested in HMLE shEcad cells
aSyn UTR inh = MLPCN primary screen, SNCA 5' untranslated region. inhibition, % (tested at 7.5 µM). alpha-synuclein 5'UTR reporter, inhibitor activity. AID 1813. 300,000 compounds, 0.82% hits; in the data active = inhibition above about 60%; inconclusive = no clear call, values can overlap the other calls;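 note: H4 neuroglioblastoma cells stably carrying SNCA 5'UTR luciferase fusion; 0% = DMSO wells and 100% = positive control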
SKKanGAS inh = inhibitors of SKKanGAS S. pyogenes growth in kanamycin (SK-promoter or general growth effect); 300,000 compounds, 1.3% hits; BacTiter-Glo, 6 h; inhibition, % at 7.5 µM;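 active = mean replicate score, as percent of positive control median, at least 50; inconclusive = mean below 50 but one replicate at or above 50; inactive = mean and every replicate below 50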;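 note: strain carries kanamycin resistance gene driven by streptokinase promoter and grows in 40 µg/ml kanamycin; loss of luminescence reflects streptokinase promoter inhibition or plain growth inhibition; 0% = median of DMSO wells and 100% = positive control at its reference dose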
T cruzi inh = T. cruzi replication inhibition. T. cruzi beta-gal in NIH3T3, luminescence, 90 h. inhibition, % (no concentration beside the values). 300,000 compounds, 1.4% hits. AID 1885;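 active = mean inhibition across valid replicates above about 55%, limit read from the data; inconclusive = mean below that limit but half or more replicates reach it; inactive = mean below it, under half of replicates reach it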;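 note: signal also drops with host cell toxicity which is not excluded here; 0% = plate median of DMSO wells and 100% = zero luminescence signal; higher percent means less beta-gal luminescence so fewer parasites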
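Assay system: NIH/3T3 host cells with β-galactosidase reporter T. cruzi; input: 5,000 host fibroblasts per well; compound: single 50 nL compound addition per well in DMSO; timing: ≥90 h infection period, 3 h prior cell attachment; measured by: GalScreen β-gal luminescence, detergent lysis, 60 min; evaluation: percent inhibition of parasite-derived β-gal signal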
Mdm2-MdmX inh = disrupts the human Mdm2-MdmX interaction; 330,000 compounds, 3% hits; O15151+Q00987; SaOS-2 split-luciferase Mdm2/MdmX complementation, luminescence; inhibition, % at 8 µM;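 active = inhibition of at least 50% at 8 µM in the primary screen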
* = called active by the depositor; ? = inconclusive; . = no result shown; ! = not active in a repeat.

SMILES	CSC inhib	aSyn UTR inh	SKKanGAS inh	T cruzi inh	Mdm2-MdmX inh
CCOc1cc(S(=O)(=O)N2CCC(Cc3ccccc3)CC2)c(OCC)cc1-n1cnnn1	17	23	-6	67*	7
O=C(c1ccc(-c2ccccc2)cc1)C1CCCN(Cc2ccncc2)C1 (configuration not stated)	34	4	22	55*	-14
CC(NC(=O)COC(=O)c1cc(S(=O)(=O)N2CCOCC2)ccc1F)c1ccccc1 (configuration not stated)	6	.	.	.	-3
CC1S/C(=N/N=C/c2cccs2)NC1=O (configuration not stated)	-16	-56	-2	-2	-4
CN(CCOc1ccccc1)C(=O)c1ccc(Cl)c(S(=O)(=O)N2CCCCC2)c1	-22	.	.	.	10
Cc1ccc(S(=O)(=O)Nc2ccccc2F)cc1C(=O)OC(C)C(=O)N1CCOCC1 (configuration not stated)	0	-21	-13	0	-6
COc1ccc(CSCCNC(=S)Nc2ccccc2)cc1Cl	15	9	63*	-5	14
CCOc1ccc(NC(=S)Nc2ccc(OCc3ccccc3)cc2)cc1	-5	-32	3	6	5
O=C(Nc1cccnc1)c1ccc(COc2ccccc2Br)cc1	90*	-7	-2	-2	7
OCCC1CN(Cc2cccc(C(F)(F)F)c2)CCN1Cc1ccccc1 (configuration not stated)	18	16	0	55*	6
CC(C)CNc1nc(N)c([N+](=O)[O-])c(NCc2ccccc2)n1	-9	77*	2	-5	31
COc1c(Cl)cc(Cl)cc1C(=O)Nc1ccc(CN2CCOCC2)cc1	.	-16	-1	-31	-35
COc1ccc2c(C)cc(SCC(=O)c3ccc4c(c3)OCO4)nc2c1	30	-24	8	59*	-9
CCOC(=O)C1CCN(c2ncnc3c2cnn3-c2ccc(Cl)cc2)CC1	-14	65*	-10	-28	17
CC12CC3CC(C1)CC(C(=O)NNC(=O)c1ccncc1)(C3)C2	-10	.	.	.	5
COc1ccc(Cl)cc1NC(=O)CN(C)C(=O)c1ccc(N2CCCCCC2)c([N+](=O)[O-])c1	-11	5	36	38	40
COc1ccc(C(c2nnnn2CCc2ccccc2)N2CCN(C3CCCC3)CC2)cc1OC (configuration not stated)	13	-8	0	-23	-12
O=C(COC(=O)/C=C/c1ccc(F)cc1)Nc1nnc(-c2ccccc2)o1	11	.	.	.	-3
COC(=O)[C@@H]1C[C@H]1[C@@H](NC(=O)c1ccccc1)c1ccccc1	6	-26	1	-19	-4
C#CCOCCOCCOCCNc1nc(N2CCN(C(=O)CCCCCCCCCCNC(=O)[C@H]([C@@H](C)CC)n3cc(CCCCN=C(N)N)nn3)CC2)nc(N2CCN(C(=O)CCCCCCCCCCNC(=O)[C@H](CCCCN)n3cc(C[C@@H](C)CC)nn3)CC2)n1	102*	.	.	.	49
CC(C)c1ccc(C(C)NC(=S)NC2CCCCC2)cc1 (configuration not stated)	-12	21	38	27	8
CCCCCCCCCCCCC/C=C/[C@@H](O)[C@@H](N)CO	2	-25	94*	45	7
CCC(=O)Nc1nc(C)c(-c2csc(Nc3cccc(C(=O)O)c3)n2)s1	6	-1	15	-8	0
Nc1nonc1-c1nc2ccccc2n1CC(=O)N/N=C/c1ccc(-c2cccc(C(=O)O)c2)o1	.	-45	68*	-9	9
C/C(=N\NC(=O)CCCOc1ccc(Cl)cc1C)c1ccc(C)o1	.	-9	-1	0	11
SMILES	CSC inhib	aSyn UTR inh	SKKanGAS inh	T cruzi inh	Mdm2-MdmX inh
O=C(O)Cc1c[nH]c2ccccc12	1	31	1	-16	6
C=CCN(C(=O)CSc1nc2c(sc3ccccc32)c(=O)n1CCN(CC)CC)c1ccccc1	.	-34	9	82*	26
Nc1ccc(-c2cc(-c3cccc(N)c3)nc(-c3ccccc3)n2)cc1	84*	31	-14	41	-18
CC1CCCC(C)N1C(=O)CSc1nc2c(c(=O)n(C)c(=O)n2C)n1C (configuration not stated)	4	22	-2	5	-7
Cc1ccc(Cn2nnc3c(=O)n(CC(=O)NCc4ccc5c(c4)OCO5)cnc32)cc1	5	15	-7	21	33
COC(=O)c1ccc(Oc2nc3ccccc3n3c(C)nnc23)cc1	-1	-33	53*	-11	11
Cc1ncc([N+](=O)[O-])n1CCOC(=O)c1ccc(Cl)cc1Cl	-11	-13	-11	10	-6
N#Cc1c(NC(=O)CSc2n[nH]c(Cc3ccccc3)n2)oc(-c2ccccc2)c1-c1ccccc1	102*	6	?	-2	-5
O=C1CCCN1CCCN=c1c([N+](=O)[O-])nn(-c2ccc(Cl)cc2)n1O	.	43	12	68*	.
CCOc1ccc2oc(=O)cc(CN3CCN(Cc4ccccc4)CC3)c2c1	7	-10	5	58*	3
O=C(COc1cccc(C(F)(F)F)c1)N1CCN(c2ccccc2O)CC1	-10	25	5	5	-9
COc1ccc(/C=N/NC(=O)c2cccc(S(=O)(=O)N3CCCC3)c2)cc1O	.	.	.	.	-1
O=S(=O)(NCc1ccccc1)c1cccs1	.	8	3	4	15
O=C(Nc1ccc(S(=O)(=O)Nc2ncccn2)cc1)c1ccc(Br)s1	.	25	-3	-22	-13
CSc1ncccc1C(=O)OCC(=O)Nc1cc(C(F)(F)F)ccc1N1CCOCC1	-11	21	-8	-2	20
O=C(OCCN1C(=O)c2cccc3c(N4CCOCC4)ccc(c23)C1=O)c1ccc(Cl)cc1Cl	21	99*	13	26	.
C=C[C@]1(C)C[C@@H](OC(=O)CSCCN(CC)CC)[C@]2(C)C(C)CC[C@]3(CCC(=O)[C@H]32)[C@@H](C)[C@@H]1O (some centres not stated)	-3	2	104*	59*!	11
COc1ccc2nc(NC(=O)c3ccc(NS(=O)(=O)c4cccs4)cc3)sc2c1	47	-67	63*	-8	0
CCCCNC(=O)c1sc(=S)n2c1[nH]c(=O)c1ccccc12	27	-4	54*	-11	24
CC(=O)C(Cc1ccccc1)NC(=O)CN(C)Cc1ccccc1Cl (configuration not stated)	4	-5	-1	-6	-25
O=C(Nc1ccc2c(c1)OCO2)N1CCN(Cc2ccco2)CC1	-7	-27	5	-9	-16
Cc1ccc(C(=O)N2CCNC(=O)C2CC(=O)Nc2ccccc2)cc1 (configuration not stated)	-8	1	-4	-4	25
CC1CC(C)CN(S(=O)(=O)c2cc3c4c(c2)CCC(=O)N4CCC3)C1 (configuration not stated)	.	-8	23	16	2
Cc1cc(OCC(=O)Nc2ccc(CN3CCOCC3)cc2)c2c(C)cc(=O)oc2c1	-2	-15	1	-1	33
Nc1nc(NCCOCCO)nc(NC2CCCCC2)c1[N+](=O)[O-]	-6	68*	-5	-33	13
Cn1c(-c2ccccc2)cnc1SCC(=O)N1CCCCC1	-7	83*	-9	-22	48

High-throughput results from PubChem.
